The values that follow come from publication PMC5259643 (Journal of Veterinary Internal Medicine, 2017).

Like-named read-outs stand apart in the source and are kept apart here.

Data set [1] is described as follows: Laryngoscopy with doxapram stimulation in dogs with brachycephalic syndrome. Type of data set: in vivo.
The nature of data set [2]: Management of Addisonian crisis. To be noted: for outcome: HSS CRI 0.3 to 0.625 mg/kg/h (n = 7), dexamethasone IV 0.05 to 0.3 mg/kg (n = 8). Type of data set: in vivo, dogs.
A short description of data set [3]: Transcutaneous ICG plasma disappearance rate. Type of data set: in vivo, dogs. The procedure, abridged: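 Healthy dogs received indocyanine green 0.5 mg/kg IV daily on three days. The plasma disappearance rate was read transcutaneously with a monitor probe, and the intrasubject coefficient of variation was calculated from the daily values.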
The conditions of data set [4]: ref previously reported data; cited from earlier work.
Data set [5] deals with feline liver organoids. The experiment in a line: Lipid accumulation in liver organoids exposed to free fatty acids. To be noted: LD540, flow cytometry. Type of data set: cell-based, cats. A digest of the protocol: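 Feline liver organoids were incubated with vehicle or free fatty acids and stained with the lipophilic dye LD540. Fluorescence was quantified by flow cytometry. β-oxidation of excess fatty acids was probed with a CPT-1 inhibitor and with L-carnitine supplementation.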
(In flow cytometry, cells or beads pass a laser one at a time.)

Data set [6] in a line: Sedation of dogs with stage B2 MMVD. Type of data set: in vivo.
Data set [7] relates to Leishmania infantum. The data set is described as follows: Randomized allopurinol‐controlled trial in dogs with clinical leishmaniosis. Type of data set: in vivo. To be noted: bone marrow; with MGA.
Data set [8] concerns the target T1, serum angiotensin‐converting enzyme (ACE) (Canis lupus familiaris, UniProt A0A8I3S3I6).
T1 sequence (A0A8I3S3I6 31-1241): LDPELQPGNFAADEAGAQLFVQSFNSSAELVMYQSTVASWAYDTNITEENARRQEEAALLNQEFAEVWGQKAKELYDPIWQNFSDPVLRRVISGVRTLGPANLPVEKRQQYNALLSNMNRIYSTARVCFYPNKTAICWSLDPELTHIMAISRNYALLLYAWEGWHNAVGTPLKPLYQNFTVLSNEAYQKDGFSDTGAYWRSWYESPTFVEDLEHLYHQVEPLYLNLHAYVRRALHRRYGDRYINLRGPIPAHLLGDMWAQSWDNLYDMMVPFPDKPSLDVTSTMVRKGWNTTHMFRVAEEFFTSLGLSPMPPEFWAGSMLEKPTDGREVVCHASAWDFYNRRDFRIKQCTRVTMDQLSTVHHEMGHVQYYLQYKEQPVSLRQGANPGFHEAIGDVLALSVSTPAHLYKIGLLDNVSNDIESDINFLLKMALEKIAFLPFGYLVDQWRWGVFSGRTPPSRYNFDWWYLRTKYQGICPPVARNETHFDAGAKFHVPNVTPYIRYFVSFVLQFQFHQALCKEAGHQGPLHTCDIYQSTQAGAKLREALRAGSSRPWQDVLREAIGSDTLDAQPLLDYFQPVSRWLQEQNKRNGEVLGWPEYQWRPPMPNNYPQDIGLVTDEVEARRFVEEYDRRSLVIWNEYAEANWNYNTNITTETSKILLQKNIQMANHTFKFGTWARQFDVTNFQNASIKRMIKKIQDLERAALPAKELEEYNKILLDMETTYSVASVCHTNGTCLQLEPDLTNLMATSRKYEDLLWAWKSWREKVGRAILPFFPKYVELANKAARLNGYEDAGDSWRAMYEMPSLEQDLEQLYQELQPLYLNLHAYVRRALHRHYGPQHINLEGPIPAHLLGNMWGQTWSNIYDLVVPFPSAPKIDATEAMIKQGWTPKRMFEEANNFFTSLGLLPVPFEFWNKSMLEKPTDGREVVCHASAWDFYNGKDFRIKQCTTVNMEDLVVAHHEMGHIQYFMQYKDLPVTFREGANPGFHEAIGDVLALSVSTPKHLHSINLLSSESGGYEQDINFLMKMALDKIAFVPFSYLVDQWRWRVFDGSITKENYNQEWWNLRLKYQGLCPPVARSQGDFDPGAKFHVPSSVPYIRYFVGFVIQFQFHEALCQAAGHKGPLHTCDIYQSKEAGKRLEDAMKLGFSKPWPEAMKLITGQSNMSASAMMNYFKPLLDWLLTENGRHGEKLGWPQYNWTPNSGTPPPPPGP
The data set is described as follows: Serum ACE activity after benazepril with or without pimobendan. Type of data set: in vivo, dogs. Particulars: for serum ACE activity versus baseline: days 1 and 15. A digest of the protocol: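 In a prospective, randomised, parallel-group design, 48 healthy beagles were split into four groups: placebo twice daily; benazepril 0.5 mg/kg once each morning; benazepril 0.25 mg/kg twice daily; or benazepril 0.25 mg/kg plus pimobendan 0.125 mg/kg, both twice daily. Dosing was oral for 15 days. Serum ACE was assayed radio-enzymatically at baseline, at 12 post-dose times on day 1, and on day 15 (steady state).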

Data set [9] can be described thus: Serum MMA after oral versus parenteral cobalamin in dogs with CE. Type of data set: in vivo.
In data set [10] the test system is bacteria isolated from urinary cultures. The data set is described as follows: Urine culture sensitivity in dogs with DM and/or HAC. Type of data set: cell-based.
For data set [11], the system named is E.Coli. The data set is described as follows: Cat with E.coli associated granulomatous colitis. Type of data set: in vivo.
In data set [12] the test system is Aelurostrongylus abstrusus; Angiostrongylus vasorum. The experiment in a line: Lungworm infection in cats and dogs in Rome treated with fenbendazole. Type of data set: in vivo. A digest of the protocol:
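Animals were diagnosed by faecal testing, BAL, lung cytology or post mortem. All received fenbendazole 50 mg/kg for 3 weeks, with further therapy according to clinical status; outcome was recorded.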

The conditions of data set [13]: dogs with HAC; ref other studies; cited from earlier work.
The test system of data set [14] is Troglostrongylus brevior. The data set is described as follows: Anthelmintic treatment of feline lungworm infection. Type of data set: in vivo, cats. To be noted: single administration; moxidectin n = 2, emodepside n = 1.
Data set [15] concerns T. brevior/A. abstrusus. The data set is described as follows: Anthelmintic treatment of feline lungworm infection. Type of data set: in vivo, cats. To be noted: for time to being healthy: five of six cats. A digest of the protocol:
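Cats with natural Troglostrongylus brevior/Aelurostrongylus abstrusus co-infection were treated with one of: single topical emodepside (n = 1), single oral milbemycin oxime (n = 2), or moxidectin given two (n = 2) or three (n = 1) times. Clinical course and time to recovery were followed.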

Data set [16] in a line: Oral torasemide in cats with CHF. Type of data set: in vivo. A digest of the protocol:
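Cats with CHF, previously on furosemide (median 6 mg/kg/24 h), were switched to oral torasemide. The median starting dose was 0.5 mg/kg/24 h (range 0.1–0.75), given once daily or split twice daily. Renal values and potassium were rechecked at follow-up.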

Data set [17] is described as follows: Cortisol monitoring in dogs with hyperadrenocorticism on trilostane. Type of data set: in vivo. A digest of the protocol: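 Multicentre open-label prospective study in dogs with hyperadrenocorticism on trilostane. Serum cortisol was measured pre-trilostane, 3 h post-trilostane, and 1 h post-ACTH stimulation.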
The nature of data set [18]: Echocardiography, blood pressure and heart rate before and after sedation. Type of data set: in vivo, cats. To be noted: ten minutes after sedation.
Data set [19] deals with Capillaria aerophila. The experiment in a line: Anthelmintic treatment of feline lungworm infection. Type of data set: in vivo, cats. To be noted: single administration, one cat.

Regarding `CCN1CC(CCN2CCOCC2)C(c2ccccc2)(c2ccccc2)C1=O.Cl` (stereo not drawn) [Dxp, doxapram hydrochloride], the “mean degree of laryngeal collapse (0 to 3)” value in data set [1] (after 1.1 mg/kg IV, before 1.64 [0–3], P < 0.001, 26 dogs) was 1.07 [0–3]. Moreover, the laryngeal abduction entry in [1] (after injection) is reported as “significant abduction of laryngeal cartilages could be observed in all dogs”.

Regarding `C[C@]12CCC(=O)C=C1CC[C@@H]1[C@@H]2[C@@H](O)C[C@@]2(C)[C@H]1CC[C@]2(O)C(=O)COC(=O)CCC(=O)O` [HSS, hydrocortisone sodium succinate], the outcome in [2] is listed as “all patients surviving to discharge”. Besides, the “median time for Na+ concentration to normalise” value in [2] (group A (HSS) versus group B (dexamethasone), P = 0.0424) is reported as “significantly shorter in group A compared to group B”.

Consider `CC1(C)C(/C=C/C=C/C=C/C=C2\N(CCCCS(=O)(=O)O)c3ccc4ccccc4c3C2(C)C)=[N+](CCCCS(=O)(=O)[O-])c2ccc3ccccc3c21` [ICG, Indocyanine green], for which the “mean ICG‐PDR” value in [3] (day one, 0.5 mg/kg IV, six healthy Beagles, transcutaneous) is 7.8 ± 3.4 %/min; in [3] (day three), 7.9 ± 2.6 %/min; in data set [3] (day two), 8.8 ± 3.7 %/min; in data set [4] it was 7.79 ± 3.3 %/min. Besides, the “highest individual %CV” value in data set [3] (dog, in vivo) is 52.5%. In addition, in data set [3] (three consecutive days), the “mean intrasubject %CV of ICG‐PDR” value came out at 35.9 ± 16.8%.

As to `C[N+](C)(C)C[C@H](O)CC(=O)[O-]` [L‐carnitine], the “lipid accumulation under excess FFA” value in [5] was “attenuated”.

`Cc1cccc(C(C)c2cnc[nH]2)c1C` (stereo not drawn) [M group, medetomidine]: the “regurgitant jet area (ARJ/LAA)” value in [6] (T1, 30 minutes after medetomidine, n = 8 per group) is “significantly decreased”. In addition, in data set [6] (T1, P < 0.05), the “body weight‐indexed LVIDs” value is on record as “increased” and the shortening fraction result is listed as “decreased”.

For the compound `Oc1ncnc2[nH]ncc12` [allopurinol], in [7], the “parasite load by RT‐QPCR” value was “significantly reduced parasite load”.

In the case of `CCOC(=O)[C@H](CCc1ccccc1)N[C@H]1CCc2ccccc2N(CC(=O)O)C1=O` [benazepril], the “serum ACE activity versus baseline” value in [8] (group B, 0.5 mg/kg once daily PO) is recorded as “significant reductions in serum ACE activity compared to baseline”; in data set [8] (group C, 0.25 mg/kg twice daily PO), “significant reductions in serum ACE activity compared to baseline”. Moreover, in [8] (non‐inferiority shown), the “0.25 mg/kg twice daily compared to 0.5 mg/kg once daily” value is on record as “equivalent inhibition of serum ACE activity”.

Consider `C/C1=C2/[N-][C@H]([C@H](CC(N)=O)[C@@]2(C)CCC(=O)NC[C@@H](C)OP(=O)([O-])O[C@H]2[C@@H](O)[C@@H](n3cnc4cc(C)c(C)cc43)O[C@@H]2CO)[C@]2(C)N=C(/C(C)=C3N=C(/C=C4N=C1[C@@H](CCC(N)=O)C\4(C)C)[C@@H](CCC(N)=O)[C@]\3(C)CC(N)=O)[C@@H](CCC(N)=O)[C@]2(C)CC(N)=O.[Co]` [cbl, Cobalamin], for which the “median serum MMA” value in [9] (PE, 4 weeks, range 377–932, initial 934, n = 17) was 724 mmol/L; in [9] (PE, 12 weeks, range 349–1145, n = 13), 671 mmol/L; in data set [9] (PO, 4 weeks, range 386–1465, initial 923, GC‐MS, n = 19), 672 mmol/L; in data set [9] (PO, 12 weeks, range 450–1221, n = 16), 735 mmol/L.

As for `C[C@@H]1C[C@H]2[C@@H]3CCC4=CC(=O)C=C[C@]4(C)[C@@]3(F)[C@@H](O)C[C@]2(C)[C@@]1(O)C(=O)CO` [dexamethasone], in [2], the outcome was “all patients surviving to discharge”.

In the case of `CCN1CCN(c2cc3c(cc2F)c(=O)c(C(=O)O)cn3C2CC2)CC1` [enrofloxacin], the bacterial resistance in data set [10] came to 38%. In [11] (5 mg/kg SID for 6 weeks, one cat), the clinical response result is “complete resolution of clinical signs”. This compound registered a remission sustained in [11] (to date) of 4 months.

For `CCOC(=O)[C@@]1(CCCCCCOc2ccc(Cl)cc2)CO1` [etomoxir], the “lipid accumulation under excess FFA” value in [5] is on record as “enhanced”.

On to `COC(=O)Nc1nc2ccc(Sc3ccccc3)cc2[nH]1` [fenbendazole], for which, in [12] (50 mg/kg for 3 weeks plus other therapy, 21 dogs), the outcome in dogs was “Five dogs died; the others recovered”. For the same compound, the outcome in cats in data set [12] (50 mg/kg for 3 weeks, 20 cats) is recorded as “fully recovered”.

For the compound `Clc1ccc(C(c2ccccc2Cl)C(Cl)Cl)cc1` (stereo not drawn) [mitotane], in [13], the mean survival time is on record as 985 ± 57 days.

With `CO/N=C1\C[C@]2(C[C@@H]3C[C@@H](C/C=C(\C)C[C@@H](C)/C=C/C=C4\CO[C@@H]5[C@H](O)C(C)=C[C@@H](C(=O)O3)[C@]45O)O2)O[C@H](/C(C)=C/C(C)C)[C@H]1C` [moxidectin], the time to recovery in data set [14] lay within 14 to 42 days. Besides, the “time to being healthy” value in [15] was 14 to 42 days.

In the case of `Cc1cccc(Nc2ccncc2S(=O)(=O)NC(=O)NC(C)C)c1` [torasemide], in [16] (in vivo), the “main adverse clinical effect” value is given as “worsening azotaemia” and the tolerability entry is “tolerated by this population of cats with CHF”. The “median survival time after commencing torasemide” value in [16] (range 7–177 d, 11 cats) was 48 days.

For the compound `C[C@]12CC[C@H]3[C@@H](CC[C@@]45O[C@@H]4C(O)=C(C#N)C[C@]35C)[C@@H]1CC[C@@H]2O` [trilostane], in data set [17] (21 dogs, 45 pairs on same dose), the “median cortisol pre‐trilostane” value came out at 114.0 nmol/L. The “median cortisol 1 hour post‐ACTH stimulation” value in data set [17] (dog, in vivo) was 110.0 nmol/L. Also, the “median cortisol 3 hours post‐trilostane” value in data set [17] (significantly lower than the other two) stood at 53.5 nmol/L. Moreover, in [13], the mean survival time is 1051 ± 78 days.

Turning to dexmedetomidine and buprenorphine, the “IVSd, IVSs, LVPWd, LVPWs, Ao, La/Ao, pulmonic acceleration time” value in [18] is “did not differ pre‐ and post‐sedation”. Also, the “LVIDd, LVIDs, RVIDd, LA, pulmonic deceleration time, SBP, DBP, MAP” value in [18] (50 cats, P ≤ 0.022) is listed as “increased after sedation”. The “Vmax Ao, Vmax A pulm, FS, AT/DT and HR” value in data set [18] (P < 0.0001) is reported as “decreased after sedation”.

For eprinomectin, the outcome in data set [19] is given as “healthy after two weeks”.

In the case of milbemycin oxime, the “time to being healthy” value in [15] was 14 to 42 days. Moreover, the fatal outcome in data set [15] (one of two cats on single oral dose) was “died after an acute onset of dyspnoea”.
